The source made the active and inactive calls. No cut-off for these calls is given here.
Columns and labels:
Format in all cases: functional
[1] = tested on: MOLT-4; experiment: Growth inhibition of human MOLT4 cells at 10 uM after 48 hrs by SRB assay; details: MOLT-4, 48 h, read-out: GI
How it was run: (§1)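 Cells grown in RPMI 1640 with 5% FBS and 2 mM L-glutamine, plated at 5000–40,000 cells/well by doubling time and preincubated 24 h (37 °C, 5% CO2); a time-zero plate is TCA-fixed. Single dose added, then 48 h incubation. Fixed with cold TCA, stained with 0.4% SRB, dye solubilized in 10 mM Tris base, absorbance at 515 nm; percent growth vs time-zero and untreated control.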

[2] = tested on: A549; experiment: Growth inhibition of human A549 cells at 10 uM after 48 hrs by SRB assay; details: A549, 48 h, read-out: GI; how it was run: as §1
[3] = tested on: HCT-15; experiment: Growth inhibition of human HCT15 cells at 10 uM after 48 hrs by SRB assay; details: HCT-15, 48 h, read-out: GI; how it was run: as §1
[4] = tested on: PC-3; experiment: Growth inhibition of human PC3 cells at 10 uM after 48 hrs by SRB assay; details: PC-3, 48 h, read-out: GI; how it was run: as §1
[5] = tested on: OVCAR-8; experiment: Growth inhibition of human OVCAR8 cells at 10 uM after 48 hrs by SRB assay; details: OVCAR-8, 48 h, read-out: GI; how it was run: as §1
[6] = tested on: SK-MEL-2; experiment: Growth inhibition of human SK-MEL-2 cells at 10 uM after 48 hrs by SRB assay; details: SK-MEL-2, 48 h, read-out: GI; how it was run: as §1
[7] = tested on: HOP-62; experiment: Growth inhibition of human HOP62 cells at 10 uM after 48 hrs by SRB assay; details: HOP-62, 48 h, read-out: GI; how it was run: as §1
[8] = tested on: NCI-H522; experiment: Growth inhibition of human NCI-H522 cells at 10 uM after 48 hrs by SRB assay; details: NCI-H522, 48 h, read-out: GI; how it was run: as §1
[9] = tested on: DU-145; experiment: Growth inhibition of human DU145 cells at 10 uM after 48 hrs by SRB assay; details: DU-145, 48 h, read-out: GI; how it was run: as §1
[10] = tested on: 786-0; experiment: Growth inhibition of human 786-0 cells at 10 uM after 48 hrs by SRB assay; details: 786-0, 48 h, read-out: GI; how it was run: as §1
[11] = tested on: SNB-19; experiment: Growth inhibition of human SNB19 cells at 10 uM after 48 hrs by SRB assay; details: SNB-19, 48 h, read-out: GI
How it was run: (§2)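 NCI 60-cell-line screen with a single 10 µM dose. Cells are grown in RPMI 1640 with 5% FBS and 2 mM L-glutamine, plated at 5000–40,000 cells/well according to doubling time, and preincubated 24 h at 37 °C, 5% CO2; time-zero plates are TCA-fixed at that point. Drug exposure is 48 h. Adherent cells are fixed with cold TCA, stained with 0.4% SRB in 1% acetic acid and read at 515 nm. Percent growth is calculated relative to time-zero and untreated controls and reported as GI%.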

[12] = tested on: NCI-H226; experiment: Growth inhibition of human NCI-H226 cells at 10 uM after 48 hrs by SRB assay; details: NCI-H226, 48 h, read-out: GI; how it was run: as §1
[13] = tested on: OVCAR-3; experiment: Growth inhibition of human OVCAR3 cells at 10 uM after 48 hrs by SRB assay; details: OVCAR-3, 48 h, read-out: GI; how it was run: as §1
[14] = tested on: SK-MEL-5; experiment: Growth inhibition of human SK-MEL-5 cells at 10 uM after 48 hrs by SRB assay; details: SK-MEL-5, 48 h, read-out: GI; how it was run: as §1
[15] = tested on: Malme-3M; experiment: Growth inhibition of human MALME-3M cells at 10 uM after 48 hrs by SRB assay; details: read-out: GI; how it was run: as §1
[16] = Growth inhibition of human NCI-ADR-RES cells at 10 uM after 48 hrs by SRB assay; details: read-out: GI; how it was run: as §1
[17] = tested on: RPMI-8226; experiment: Growth inhibition of human RPMI8226 cells at 10 uM after 48 hrs by SRB assay; details: RPMI-8226, 48 h, read-out: GI; how it was run: as §1
[18] = tested on: SF-268; experiment: Growth inhibition of human SF268 cells at 10 uM after 48 hrs by SRB assay; details: SF-268, 48 h, read-out: GI; how it was run: as §1
[19] = tested on: SW-620; experiment: Growth inhibition of human SW620 cells at 10 uM after 48 hrs by SRB assay; details: SW-620, 48 h, read-out: GI; how it was run: as §2
[20] = tested on: T47D; experiment: Growth inhibition of human T47D cells at 10 uM after 48 hrs by SRB assay; details: read-out: GI; how it was run: as §2
[21] = tested on: UO-31; experiment: Growth inhibition of human UO31 cells at 10 uM after 48 hrs by SRB assay; details: UO-31, 48 h, read-out: GI; how it was run: as §2
[22] = tested on: TK-10; experiment: Growth inhibition of human TK10 cells at 10 uM after 48 hrs by SRB assay; details: TK-10, 48 h, read-out: GI; how it was run: as §2
[23] = tested on: KM12; experiment: Growth inhibition of human KM12 cells at 10 uM after 48 hrs by SRB assay; details: KM12, 48 h, read-out: GI; how it was run: as §1
[24] = tested on: OVCAR-5; experiment: Growth inhibition of human OVCAR5 cells at 10 uM after 48 hrs by SRB assay; details: OVCAR-5, 48 h, read-out: GI; how it was run: as §1
[25] = tested on: MDA-MB-468; experiment: Growth inhibition of human MDA-MB-468 cells at 10 uM after 48 hrs by SRB assay; how it was run: as §1

Compound: O=c1c2cccc3c(Nc4ccc(Br)cn4)ccc(c32)c2nc3ccccc3n12
- inhibition of growth at 10 µM [1]: < 20%
- inhibition of growth at 10 µM [2]: < 20%
- inhibition of growth at 10 µM [3]: 28%
- inhibition of growth at 10 µM [4]: 23.3%
- inhibition of growth at 10 µM [5]: < 20%
- inhibition of growth at 10 µM [6]: < 20%
- inhibition of growth at 10 µM [7]: < 20%
- inhibition of growth at 10 µM [8]: < 20%
- inhibition of growth at 10 µM [9]: < 20%
- inhibition of growth at 10 µM [10]: < 20%
- inhibition of growth at 10 µM [11]: < 20%
- inhibition of growth at 10 µM [12]: < 20%
- inhibition of growth at 10 µM [13]: < 20%
- inhibition of growth at 10 µM [14]: 23.8%
- inhibition of growth at 10 µM [15]: < 20%
- inhibition of growth at 10 µM [16]: < 20%
- inhibition of growth at 10 µM [17]: 43.8%
- inhibition of growth at 10 µM [18]: < 20%
- inhibition of growth at 10 µM [19]: < 20%
- inhibition of growth at 10 µM [20]: 81.6%
- inhibition of growth at 10 µM [21]: 47.9%
- inhibition of growth at 10 µM [22]: 21.9%
- inhibition of growth at 10 µM [23]: 22.8%
- inhibition of growth at 10 µM [24]: < 20%
- growth inhibition (GI) [25]: Active

Compound: O=c1c2cccc3c(Nc4ccc(F)cc4)ccc(c32)c2nc3ccccc3n12
- inhibition of growth at 10 µM [1]: < 20%
- inhibition of growth at 10 µM [2]: < 20%
- inhibition of growth at 10 µM [3]: 28.9%
- inhibition of growth at 10 µM [4]: 22.8%
- inhibition of growth at 10 µM [5]: < 20%
- inhibition of growth at 10 µM [6]: < 20%
- inhibition of growth at 10 µM [7]: < 20%
- inhibition of growth at 10 µM [8]: < 20%
- inhibition of growth at 10 µM [9]: < 20%
- inhibition of growth at 10 µM [10]: < 20%
- inhibition of growth at 10 µM [11]: 22.4%
- inhibition of growth at 10 µM [12]: < 20%
- inhibition of growth at 10 µM [13]: < 20%
- inhibition of growth at 10 µM [14]: 29.6%
- inhibition of growth at 10 µM [15]: < 20%
- inhibition of growth at 10 µM [16]: < 20%
- inhibition of growth at 10 µM [17]: 42.6%
- inhibition of growth at 10 µM [18]: < 20%
- inhibition of growth at 10 µM [19]: < 20%
- inhibition of growth at 10 µM [20]: 76.6%
- inhibition of growth at 10 µM [21]: 50.8%
- inhibition of growth at 10 µM [22]: 24.7%
- inhibition of growth at 10 µM [23]: 25.6%
- inhibition of growth at 10 µM [24]: < 20%
- growth inhibition (GI) [25]: Active

Compound: O=c1c2cccc3c(NCCO)ccc(c32)c2nc3ccccc3n12
- inhibition of growth at 10 µM [1]: < 20%
- inhibition of growth at 10 µM [2]: < 20%
- inhibition of growth at 10 µM [3]: < 20%
- inhibition of growth at 10 µM [4]: < 20%
- inhibition of growth at 10 µM [5]: < 20%
- inhibition of growth at 10 µM [6]: < 20%
- inhibition of growth at 10 µM [7]: < 20%
- inhibition of growth at 10 µM [8]: < 20%
- inhibition of growth at 10 µM [9]: < 20%
- inhibition of growth at 10 µM [10]: < 20%
- inhibition of growth at 10 µM [11]: < 20%
- inhibition of growth at 10 µM [12]: < 20%
- inhibition of growth at 10 µM [13]: < 20%
- inhibition of growth at 10 µM [14]: 20.2%
- inhibition of growth at 10 µM [15]: < 20%
- inhibition of growth at 10 µM [16]: < 20%
- inhibition of growth at 10 µM [17]: 28.6%
- inhibition of growth at 10 µM [18]: < 20%
- inhibition of growth at 10 µM [19]: < 20%
- inhibition of growth at 10 µM [20]: 31.7%
- inhibition of growth at 10 µM [21]: 38.3%
- inhibition of growth at 10 µM [22]: < 20%
- inhibition of growth at 10 µM [23]: < 20%
- inhibition of growth at 10 µM [24]: < 20%
- inhibition of growth at 10 µM ([25]; MDA-MB-468, 48 h, read-out: GI): 81.1%

From ChEMBL document CHEMBL2424551, “Synthesis, in vitro evaluation and molecular modelling of naphthalimide analogue as anticancer agents” (2013)
